Active and inactive are the calls of the source. The rule behind the calls is not given here.
How the values were obtained:
[1] = Cytotoxicity against dog MDCK cells after 48 hrs by CellTiter 96 AQueous non-radioactive cell proliferation assay; format: cell-based, Canis lupus familiaris
In short: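 MDCK cells, grown in DMEM with 10% FBS and penicillin−streptomycin at 37 °C/5% CO₂, seeded at 1 × 10⁵ cells/mL and exposed to varied compound concentrations without virus. Incubated 48 h at 37 °C under 5% CO₂, then read with CellTiter 96 AQueous (MTS) reagent. CC₅₀ is the 50% cytotoxic concentration from the curve fit.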

[2] = Inhibition of nucleoprotein trimerization in recombinant Influenza A virus A/WSN/1933 (H1N1) infected in MDCK cells assessed as reduction in reduction in E339(carboxyl group)-R416(guanidino group) interaction by measuring virus-induced cytopathic effect after 48 hrs by CellTiter 96 AQueous non-radioactive cell proliferation assay; format: cell-based
In short: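 CPE protection assay. Virus at 100 TCID₅₀ is mixed 1:1 with compound at varied concentrations and added to MDCK cells (1 × 10⁵ cells/mL). After 48 h at 37 °C/5% CO₂, CPE is read with CellTiter 96 AQueous reagent. EC₅₀, the concentration giving 50% protection from CPE, is obtained by fitting percent CPE against concentration.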

Influenza A virus [3] = assay: Antiviral activity against Influenza A virus A/WSN/1933 (H1N1) infected in BALB/c mouse assessed as increase in animal body weight at 20 mg/kg/day, ip administered for 5 days and measured after 10 days post infection; format: functional, organism-based
In short: (§1)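 Female BALB/c mice (18−20 g), quarantined 48−72 h, anesthetized i.p. (zoletil or ketamine/xylazine). Drug in PBS with 40% PEG 400 given i.p. twice daily for 5 days. Intranasal virus challenge (25 μL, 2X mouse LD₅₀) 4 h after first dose. Vehicle-only controls on the same schedule; 10 mice/group. Survival and body weight recorded daily for 14 days.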

Influenza A virus [4] = assay: Antiviral activity against Influenza A virus A/WSN/1933 (H1N1) infected in BALB/c mouse assessed as animal survival rate at 20 mg/kg/day, ip administered for 5 days and measured after 14 days relative to control; format: functional; in short: as §1
[5] = Aqueous solubility of compound; format: physicochemical; details: buffer

SMILES | CC50 at 48 h [1] [µM] | EC50 [2] [µM] | Activity (Influenza A virus [3]) | Activity (Influenza A virus [4]) [%] | solubility [5]
CC(C)OCCCNC(=O)c1csc(Nc2cc(Cl)c(Cl)c(Cl)c2)n1 | > 100 | 0.6 | – | – | –
CCOCCCNC(=O)c1csc(Nc2ccc(Cl)c(Cl)c2)n1 | > 100 | 0.2 | – | – | –
CCOCCCNC(=O)c1csc(Nc2cc(F)c(Cl)c(F)c2)n1 [listing 1 of 2 here] | – | – | Active | – | –
CCOCCCNC(=O)c1csc(Nc2cc(Cl)c(Cl)c(Cl)c2)n1 | > 100 | 0.4 | – | – | –
CCOCCCNC(=O)c1csc(Nc2cc(C)c(Cl)c(C)c2)n1 | > 100 | 2.3 | – | – | –
O=C(NCCCN1CCOCC1)c1csc(Nc2cc(F)c(Cl)c(F)c2)n1 | 52 | 0.8 | – | – | –
Cc1cc(Nc2nc(C(=O)NCCCOC(C)C)cs2)ccc1Cl | > 100 | 1.2 | – | – | –
O=C(NCCCN1CCOCC1)c1csc(Nc2ccc(Cl)c(Cl)c2)n1 | 35.6 | 2.7 | – | – | –
CC(C)OCCCNC(=O)c1csc(Nc2cc(F)c(Cl)c(F)c2)n1 [listing 1 of 2 here] | – | – | Active | – | –
O=C(NCCCN1CCOCC1)c1csc(Nc2ccc(Cl)c(F)c2)n1 | 45 | 3.2 | – | – | –
CCOCCCNC(=O)c1csc(Nc2cc(F)c(Cl)c(F)c2)n1.CS(=O)(=O)O.CS(=O)(=O)O | – | – | – | 70 | –
CC(C)OCCCNC(=O)c1csc(Nc2cc(F)c(Cl)c(F)c2)n1.O=S(=O)(O)O.O=S(=O)(O)O | – | – | – | 30 | –
CC(C)OCCCNC(=O)c1csc(Nc2ccc(Cl)c(Cl)c2)n1 | 100 | 0.7 | – | – | –
O=C(NCCCN1CCOCC1)c1csc(Nc2ccc(Cl)cc2)n1 | > 100 | 3.1 | – | – | –
CCOCCCNC(=O)c1csc(Nc2ccc(Cl)c(C)c2)n1 | 52 | 1 | – | – | –
CC(C)OCCCNC(=O)c1csc(Nc2cc(F)c(Cl)c(F)c2)n1 [listing 2 of 2 here] | > 100 | 0.11 | – | – | Insoluble
CCOCCCNC(=O)c1csc(Nc2ccc(Cl)cc2)n1 | > 100 | 1.3 | – | – | –
CCOCCCNC(=O)c1csc(Nc2ccc(Cl)c(F)c2)n1 | > 100 | 0.6 | – | – | –
Cc1cc(Nc2nc(C(=O)NCCCOC(C)C)cs2)cc(C)c1Cl | > 100 | 1.3 | – | – | –
CC(C)OCCCNC(=O)c1csc(Nc2ccc(Cl)c(F)c2)n1 | > 100 | 0.5 | – | – | –
CCOCCCNC(=O)c1csc(Nc2cc(F)c(Cl)c(F)c2)n1 [listing 2 of 2 here] | > 100 | 0.12 | – | – | Insoluble
CC(C)OCCCNC(=O)c1csc(Nc2ccc(Cl)cc2)n1 | > 100 | 1.2 | – | – | –
Cc1cc(Nc2nc(C(=O)NCCCN3CCOCC3)cs2)ccc1Cl | 47 | 3.7 | – | – | –
O=C(NCCCN1CCOCC1)c1csc(Nc2cc(Cl)c(Cl)c(Cl)c2)n1 | 41 | 1.5 | – | – | –
Cc1cc(Nc2nc(C(=O)NCCCN3CCOCC3)cs2)cc(C)c1Cl | 45.7 | 3.1 | – | – | –
